≈ marks a conversion by molar mass, not a printed value.
How the values were obtained:
Candida albicans = test: Antifungal activity against Candida albicans SC5314 after 24 hrs; type: functional
Procedure, shortened: (§1)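 Overnight YPD cultures diluted in PBS (1/200 for C. albicans, 1/400 for C. glabrata). Cells treated with compound, or 2.5% DMSO as solvent control, for 24 h at 37 °C. CFUs then counted; MFC is the concentration giving 99% killing of the inoculum.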

Nakaseomyces glabratus = test: Antifungal activity against Candida glabrata BG2 after 24 hrs; type: functional; procedure, shortened: as §1
Aspergillus fumigatus = test: Antifungal activity against Aspergillus fumigatus CBS 117202 after 24 hrs by two-fold dilution method; type: functional; conditions: CBS 117202, 24 h
Procedure, shortened: (§2)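 Spores at 2×10^4 spores/mL in potato dextrose broth, incubated with a 2-fold compound dilution series for 24 h at 25 °C. Growth read by microspectrophotometry of the liquid cultures. MIC taken as the lowest concentration inhibiting fungal growth.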

Aspergillus flavus = test: Antifungal activity against Aspergillus flavus CBS111.45 after 24 hrs by two-fold dilution method; type: functional; conditions: CBS111.45, 24 h; procedure, shortened: as §2
[1] = test system: Trichophyton mentagrophytes; test: Fungicidal activity against Trichophyton mentagrophytes B70554; type: functional, organism-based
Procedure, shortened: (§3)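 Inoculum of 10^3 CFU in RPMI-MOPS added to prediluted compound, highest concentration 64 µM. Growth read by resazurin fluorescence (ex 550, em 590 nm). IC50 is 50% growth inhibition versus untreated controls. Three independent replicates.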

Trichophyton rubrum = test: Fungicidal activity against Trichophyton rubrum B68183; type: functional, organism-based; procedure, shortened: as §3
Microsporum canis = test: Fungicidal activity against Microsporum canis B68128; type: functional; procedure, shortened: as §3
Sporothrix schenckii = test: Fungicidal activity against Sporothrix schenckii B62482; type: functional, organism-based; procedure, shortened: as §3
[2] = Cytotoxicity against human MRC5 SV2 cells after 72 hrs by fluorescence assay; type: cell-based
Procedure, shortened: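 MRC-5 SV2 cells (10^4/well) grown in MEM with L-glutamine, NaHCO3 and 5% FCS. Incubated with compound 72 h at 37 °C, 5% CO2, then resazurin added for 24 h. Fluorescence read at ex 530, em 590 nm.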

[3] = Half life in human plasma; type: ADME, cell-free

SMILES	MFC99 (Candida albicans) [µg/mL]	other results
CC(C)c1ccc(NC(=O)CC2C(=O)OC(C)(C)CN2C)cc1 (stereo unspecified)	>25	
CCN1CC(CC)(CC)OC(=O)C1CC(=O)Nc1ccc(C(C)C)cc1 (stereo unspecified)	>25	
CCN1CC(C)(C)OC(=O)C1CC(=O)NCc1ccccc1Cl (stereo unspecified)	25 (≈ 73.8 µM)	
CCN1CC(C)(C)OC(=O)C1CC(=O)Nc1cccnc1 (stereo unspecified)	>50	
CCN(CC)C(=O)CC1C(=O)OC(C)(C)CN1CC (stereo unspecified)	>50	
CC(C)c1ccc(NC(=O)CC2C(=O)OC(C)(C)CN2C(C)C)cc1 (stereo unspecified)	>25	
CCN1CC(C)(C)OC(=O)C1C(C)(C)C(=O)Nc1ccc(C(C)C)cc1 (stereo unspecified)	>50	
CC(C)c1ccc(NC(=O)CC2NCC(C)(C)OC2=O)cc1 (stereo unspecified)	>25	
CCN1CC(C)(C)OC(=O)C1CC(=O)NCc1cccc(C)c1 (stereo unspecified)	12.5 (≈ 39.3 µM)	
CCCNC(=O)CC1C(=O)OC(C)(C)CN1CC (stereo unspecified)	25 (≈ 97.5 µM)	
CCN1CC(C)(C)OC(=O)C1CC(=O)Nc1ccc2c(ccn2C)c1 (stereo unspecified)	12.5 (≈ 36.4 µM)	MFC99 (Nakaseomyces glabratus): 50 µg/mL (≈ 146 µM); MIC (Aspergillus fumigatus): 3.1 µg/mL (≈ 9.03 µM); MIC (Aspergillus flavus): 25 µg/mL (≈ 72.8 µM); IC50 [1]: 11 µg/mL (≈ 32 µM); IC50 (Trichophyton rubrum): 11 µg/mL (≈ 32 µM); IC50 (Microsporum canis): 6.2 µg/mL (≈ 18.1 µM); IC50 (Sporothrix schenckii): 10 µg/mL (≈ 29.1 µM); CC50 at 72 h [2]: > 20 µg/mL
CCN1CC(C)(C)OC(=O)C1CC(=O)NCc1ccc(Cl)c(Cl)c1 (stereo unspecified)	12.5 (≈ 33.5 µM)	
CCN1CC(C)(C)OC(=O)C1CC(=O)Nc1ccccn1 (stereo unspecified)	>50	
CCN1CC(C)(C)OC(=O)C1CC(=O)NCc1cccc(C(F)(F)F)c1 (stereo unspecified)	25 (≈ 67.1 µM)	
CCN1CC(C)(C)OC(=O)C1CC(=O)NC1CCCCC1 (stereo unspecified)	50 (≈ 169 µM)	
CCN1CC(C)(C)OC(=O)C1CC(=O)N1CCOCC1 (stereo unspecified)	>50	
CCN1CC(C)(C)OC(=O)C1CC(=O)Nc1ccc2scnc2c1 (stereo unspecified)	>50	
CCN1CC(C)(C)OC(=O)C1CC(=O)Nc1ccncn1 (stereo unspecified)	>50	
CCN1CC(C)(C)OC(=O)C1CC(=O)NC1CCCC1 (stereo unspecified)	50 (≈ 177 µM)	
CCN1CC(C)(C)OC(=O)C1CC(=O)NCc1cccc(OC)c1 (stereo unspecified)	25 (≈ 74.8 µM)	
CC(C)c1ccc(NC(=O)CC2C(=O)OC(C)(C)CN2CC(F)(F)F)cc1 (stereo unspecified)	>25	
CCN1C[C@@H](c2ccccc2)OC(=O)C1CC(=O)Nc1ccc(C(C)C)cc1 (stereo partly specified)	12.5 (≈ 32.9 µM)	half-life [3]: 31 min
CCN1CC(C)(C)OC(=O)C1CC(=O)NCc1ccco1 (stereo unspecified)	50 (≈ 170 µM)	
CCN1CC(C)(C)OC(=O)C1CC(=O)NCCc1ccccc1 (stereo unspecified)	25 (≈ 78.5 µM)	
CCN1CC(C)(C)OC(=O)C1CC(=O)NCCC(C)(C)C (stereo unspecified)	25 (≈ 83.8 µM)	
CCN1CC(C)(C)OC(=O)C1CC(=O)NCc1cccc(Cl)c1 (stereo unspecified)	6.25 (≈ 18.4 µM)	
CCN1CC(C)(C)OC(=O)C1CC(=O)N(C)c1ccccc1 (stereo unspecified)	>50	
